This note sets out measurements from ChEMBL document CHEMBL3525897, “Metabolism and quantification of [(18)F]DPA-714, a new TSPO positron emission tomography radioligand” (Drug Metab Dispos, 2013).

SMILES strings stand for the structures.

A short description of data set [1]: Retention time of the compound by LC-MS analysis. It counts as physicochemical. Put shortly: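 Separation of DPA-714 and its metabolites by LC-MS on reverse-phase Atlantis C18 column (2.1x150 mm) with electrospray ionization.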
Data set [2] deals with Liver microsome. Put plainly: Drug level in Sprague-Dawley rat liver microsomes treated with DPA-714 after 15 to 60 mins by LC-MS/MS analysis.
Data set [3] deals with Liver microsome. Put plainly: Drug metabolism in Sprague-Dawley rat liver microsomes assessed as N,N-diethyl-2-(2-(4-hydroxyphenyl)-5,7-dimethylpyrazolo[1,5-a]pyrimidin-3-yl)acetamide level after 15 to 60 mins by LC-MS/MS analysis. It counts as ADME. A digest of the protocol:
(§1)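 Liver microsomes (rat, baboon, or pooled human from 10 donors), 1 mg protein/mL, with DPA-714 100 µM in 0.1 M potassium phosphate, pH 7.4. Preincubated 2 min at 37°C, then started with NADPH-generating system. Run 15, 30 and 60 min; rates from 30 min. Stopped with acetonitrile, filtered, analysed by LC-MS-MS. Rates in nmol/mg/min; mean ± sd of 5 duplicate experiments.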
(Liver microsomes are a subcellular fraction often used to study metabolism.)

Data set [4] is described as follows: Drug metabolism in baboon liver microsomes assessed as N,N-diethyl-2-(2-(4-hydroxyphenyl)-5,7-dimethylpyrazolo[1,5-a]pyrimidin-3-yl)acetamide level after 15 to 60 mins by LC-MS/MS analysis. The class given is ADME. Particulars: papio anubis. A digest of the protocol: as §1
Data set [5] has as its system Liver microsome. Put plainly: Drug metabolism in Sprague-Dawley rat liver microsomes assessed as N-ethyl-2-(2-(4-(2-fluoroethoxy)phenyl)-5-(hydroxymethyl)-7-methylpyrazolo[1,5-a]pyrimidin-3-yl)acetamide level after 15 to 60 mins by LC-MS/MS analysis. It counts as ADME. A digest of the protocol:
as §1

Data set [6] relates to Liver microsome. Put plainly: Drug metabolism in Sprague-Dawley rat liver microsomes assessed as N,N-diethyl-2-(2-(4-(2-fluoroethoxy)phenyl)-5-(hydroxymethyl)-7-methylpyrazolo[1,5-a]pyrimidin-3-yl)acetamide level after 15 to 60 mins by LC-MS/MS analysis. It counts as ADME. Put shortly: as §1
In data set [7] the test system is Liver microsome. Put plainly: Drug metabolism in human liver microsomes assessed as N,N-diethyl-2-(2-(4-(2-fluoroethoxy)phenyl)-7-(hydroxymethyl)-5-methylpyrazolo[1,5-a]pyrimidin-3-yl)acetamide level after 15 to 60 mins by LC-MS/MS analysis. The class given is ADME. Put shortly: as §1
The test system of data set [8] is Liver microsome. Put plainly: Drug metabolism in human liver microsomes assessed as N-ethyl-2-(2-(4-(2-fluoroethoxy)phenyl)-5,7-dimethylpyrazolo[1,5-a]pyrimidin-3-yl)acetamide level after 15 to 60 mins by LC-MS/MS analysis. The class given is ADME. A digest of the protocol: as §1
The subject of data set [9] is Liver microsome. Put plainly: Drug metabolism in Sprague-Dawley rat liver microsomes assessed as N,N-diethyl-2-(2-(4-(2-fluoroethoxy)phenyl)-6-hydroxy-5,7-dimethylpyrazolo[1,5-a]pyrimidin-3-yl)acetamide level after 15 to 60 mins by LC-MS/MS analysis. The class given is ADME. A digest of the protocol:
as §1

In data set [10] the test system is Liver microsome. Put plainly: Drug metabolism in Sprague-Dawley rat liver microsomes assessed as N,N-diethyl-2-(2-(4-(2-fluoroethoxy)phenyl)-7-(hydroxymethyl)-5-methylpyrazolo[1,5-a]pyrimidin-3-yl)acetamide level after 15 to 60 mins by LC-MS/MS analysis. The class given is ADME. Put shortly: as §1
The subject of data set [11] is Liver microsome. Put plainly: Drug metabolism in Sprague-Dawley rat liver microsomes assessed as N-ethyl-2-(2-(4-(2-fluoroethoxy)phenyl)-5,7-dimethylpyrazolo[1,5-a]pyrimidin-3-yl)acetamide level after 15 to 60 mins by LC-MS/MS analysis. The class given is ADME. A digest of the protocol: as §1
Data set [12] in a line: Drug metabolism in baboon liver microsomes assessed as N,N-diethyl-2-(2-(4-(2-fluoroethoxy)phenyl)-7-(hydroxymethyl)-5-methylpyrazolo[1,5-a]pyrimidin-3-yl)acetamide level after 15 to 60 mins by LC-MS/MS analysis. The class given is ADME. Particulars: papio anubis. A digest of the protocol: as §1
The subject of data set [13] is Liver microsome. Put plainly: Drug metabolism in Sprague-Dawley rat liver microsomes assessed as N,N-diethyl-2-(2-(4-(2-fluoroethoxy)phenyl)-5,7-bis(hydroxymethyl)pyrazolo[1,5-a]pyrimidin-3-yl)acetamide level after 15 to 60 mins by LC-MS/MS analysis. The class given is ADME. Put shortly:
as §1

`CCN(CC)C(=O)Cc1c(-c2ccc(O)cc2)nn2c(C)cc(C)nc12` yielded a Retention_time in [1] of 15.05 min. Further, in the data set on Liver microsome [2], the Drug metabolism entry is reported as “metabolite_detected”.

In the case of `CCN(CC)C(=O)Cc1c(-c2ccc(OCCF)cc2)nn2c(C)cc(C)nc12` [DPA-714], the Drug metabolism result with Liver microsome [3] is “metabolite_detected”; in data set [4] it was 0.64 nmol/mg/min; with Liver microsome [5], “metabolite_detected”; in the data set with Liver microsome [6], 0.89 nmol/mg/min; in the data set with Liver microsome [7], 0.57 nmol/mg/min; in the data set on Liver microsome [8], 0.45 nmol/mg/min. Further, the Drug metabolism result is “metabolite_detected” with Liver microsome [9]; “metabolite_detected” in the data set on Liver microsome [10]; 0.82 nmol/mg/min in the data set on Liver microsome [11]; 0.46 nmol/mg/min in [12]; “metabolite_detected” in the data set with Liver microsome [13].

Consider `CCNC(=O)Cc1c(-c2ccc(OCCF)cc2)nn2c(C)cc(C)nc12`, for which the Retention_time in data set [1] came out at 16.1 min. For the same compound, in the data set with Liver microsome [2], the Drug metabolism entry is “metabolite_detected”.

The compound `CCN(CC)C(=O)Cc1c(-c2ccc(OCCF)cc2)nn2c(CO)cc(C)nc12` yielded a Retention_time in data set [1] of 15.85 min. The Drug metabolism entry in the data set on Liver microsome [2] is recorded as “metabolite_detected”.

The compound `CCN(CC)C(=O)Cc1c(-c2ccc(OCCF)cc2)nn2c(C)cc(CO)nc12` had a Retention_time in data set [1] of 16.87 min. In the data set with Liver microsome [2], the Drug metabolism result is reported as “metabolite_detected”.
